Measured values published in ChEMBL document CHEMBL1126119, “3',3'-Difluoro-3'-deoxythymidine: comparison of anti-HIV activity to 3'-fluoro-3'-deoxythymidine” (J Med Chem, 1992).

Legend:
[1] = system: MT4; assay: Concentration required to affect a 50% reduction in the cytopathic effect of HIV for MT-4 cells; type: functional; conditions: Homo sapiens, read-out: ED50 (the source's name)
Outline: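 HIV-infected MT4 cell cultures were used. ED50 is the dose that gives a 50% reduction in the HIV-induced cytopathic effect.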

[2] = target: Human immunodeficiency virus type 1 reverse transcriptase (Human immunodeficiency virus 1, UniProt Q72547); assay: Concentration required to inhibit HIV reverse transcriptase
[3] = system: MT4; assay: Concentration required to reduce the number of viable cells in the untreated MT-4 cell culture; type: functional; conditions: Homo sapiens, read-out: CD50 (the source's name)
Outline: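 Uninfected, untreated MT4 cell cultures were used. CD50 is the cytotoxic dose that reduces the number of viable cells by 50%.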

IC50 [2] [nM] | Compound | EC50 [1] [µM] | CC50 [3] [µM]
< 50 | Cc1cn([C@H]2C[C@H](F)[C@@H](CO)O2)c(=O)[nH]c1=O [ALOVUDINE] | 0.001 | 0.197
< 50 | Cc1cn([C@H]2CC[C@@H](CO)O2)c(=O)[nH]c1=O | 6 | > 625
8800 | Cc1cn([C@H]2CC(F)(F)[C@@H](CO)O2)c(=O)[nH]c1=O | 38.6 | 48.4

Compound | IC50 [2] [nM] | EC50 [1] [µM] | CC50 [3] [µM]
Cc1cn([C@H]2C[C@H](N=[N+]=[N-])[C@@H](CO)O2)c(=O)[nH]c1=O [ZIDOVUDINE] | 40 | 0.004 | 20
